High-throughput results: PubChem, several laboratories
Cl transport mod: KCC2 (human) Cl- transport modulation. KCC2 cells, thallium flux FluoZin-2 fluorescence. B-score of Tl+ flux slope (higher = more flux/activation; lower = inhibition) at 10 µM. 2.2% of 190,000 active. Q9H2X9;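 active means thallium flux slope and its plate-corrected score both differing from the plate sample mean at a set confidence after two filtering rounds, in either direction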;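 further: slope of fluorescence scaled to starting intensity during 10 to 20 s after thallium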
KCNQ1 act: potentiators or activators of human KCNQ1 potassium channel; P51787; CHO-K1 KCNQ1, thallium flux FluxOR fluorescence; stronger effect = higher value; B-score at 10 µM; 0.35% of 310,000 active;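 active means fluorescence ratio B-score, a plate-corrected score, at least three library SD, with initial intensity B-score within 5 SD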
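Assay system: CHO-K1 cells stably expressing KCNQ1; Medium: assay buffer with matched DMSO; Also added: K+/Tl+ depolarizing stimulus; Dosing: single dose; Timing: dye 90 min, compound 20 min, room temperature; Measured by: kinetic FluxOR thallium fluorescence, 10-s 1-Hz baseline, 110-s post-stimulus read; Read-out: peak-minus-minimum fluorescence over initial fluorescence, negative-control normalized, B-scored.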
KCNQ1 block: human KCNQ1 channel inhibition. P51787. CHO-K1 KCNQ1, FluxOR thallium flux fluorescence; stronger effect = higher value. B-score at 10 µM. 1.3% of 310,000 active. AID 2642;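 active means compounds whose thallium flux B-score, printed positive for inhibition, exceeds three library SD while starting fluorescence stays within three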;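 further: channel opened by potassium depolarization with thallium stimulus after 20 min compound exposure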
KCNK3 inh: human KCNK3 channel inhibition, primary screen | O14649 | B-score at 10 µM | AID 602410 | 0.84% of 340,000 active | CHO-KCNK3 thallium flux, FluxOR fluorescence; stronger effect = lower value;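 active means B-score under library mean minus 4 SD, starting fluorescence ratio at most library mean plus 5 SD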;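 further: more negative B-score means stronger inhibition of thallium flux through KCNK3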
KCNK9 block: inhibitors of human KCNK9 two-pore domain potassium channel | B-score at 10 µM | 1.2% of 310,000 active | HEK293 KCNK9, FluxOR thallium flux fluorescence; stronger effect = lower value | AID 488922 | Q9NPC2;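 active means ratio B-score over 3 SD below the library mean, with starting fluorescence within 5 SD of its mean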;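 further: negative B-score means less thallium flux so channel inhibition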
hERG protect: shields human hERG channel from block by proarrhythmic agents | Q12809 | CHO-hERG, FluxOR thallium flux, dofetilide IC70 present | activation (rescue from dofetilide block), less the hit threshold, % at 10 µM | 0.51% of 310,000 active | AID 1511;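 active means activation above the mean of controls blocked by dofetilide plus 5 SD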;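 further: thallium influx through hERG after potassium depolarization seen as dye fluorescence rise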
KCNK9 inh conf: confirmation of human KCNK9 potassium channel inhibitors; shares compounds with KCNK9 block; HEK293 KCNK9 cells, FluxOR thallium flux fluorescence; inhibition, % at 10 µM; 43% of 4,900 active; AID 492992;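 active means thallium signal inhibited by more than 5 SD of the compound-free buffer control wells, on both duplicate plates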;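 further: 0% = assay buffer control wells without compound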
Kir2-1 spec: mouse Kir2.1 off-target activity of KCNK9 modulators | shares compounds with KCNK9 block | Kir2.1 cells, FluxOR thallium flux fluorescence | inhibition, % at 10 µM | 4% of 4,900 active;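 active means thallium signal drop more than 5 SD beyond the mean of the no-compound control wells, seen in both duplicate plates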;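 further: signal is fluorescence rise after thallium addition divided by baseline fluorescence; plate controls were assay buffer only for no effect and full block by chlorpromazine control for full effect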
HEK293 Tl ctr: non-induced cell nonspecific activity of KCNK9 modulators; shares compounds with KCNK9 block; non-induced KCNK9-HEK293, FluxOR thallium flux; inhibition, % at 10 µM; 40% of 4,900 active; AID 492997;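 active means thallium signal drop beyond 5 SD of the untreated control mean, on both duplicate plates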;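 further: plate controls were buffer only IC0 wells for no effect and SID17386958 at its maximal inhibitory level for full effect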
Active calls of the source: *; i = inactive; · = no result shown. Compounds with a hit are over-represented: about 4.1% of the library has one in this group of screens.

SMILES	Cl transport mod	KCNQ1 act	KCNQ1 block	KCNK3 inh	KCNK9 block	hERG protect	KCNK9 inh conf	Kir2-1 spec	HEK293 Tl ctr
COc1cc(Cl)ccc1OCc1cc(C(=O)NCC(C)c2ccccc2)no1 (stereo not drawn)	·	i	i	i	i	-8	i	i	i
Cc1cc(CCNC=O)c(C)c2c1oc1ccccc12	·	·	·	i	·	·	·	·	·
O=C(CNC(=O)c1ccccc1)OCc1nnc(-c2ccccc2)o1	·	i	i	i	i	-15	·	·	·
CC(C)COc1ccc(C(=O)Nc2scc(-c3ccc(Cl)cc3Cl)c2C(N)=O)cc1	0.38	i	i	i	i	-12	i	i	i
COC1CCCCC1Nc1cccc(SC)c1 (stereo not drawn)	2	i	i	i	i	-2	i	i	i
Cc1ccc(CN2CCSc3ccc(C(=O)NCC4CCCO4)cc32)cc1 (stereo not drawn)	·	i	i	i	i	-6	·	·	·
N=C1/C(=C\c2ccc(SCc3ccccc3)o2)C(=O)N=C2SC=NN12	1.3	i	i	i	i	2	·	·	·
Brc1ccc(Oc2ncc(CN3CCN(c4ccccc4)CC3)s2)cc1	0.055	i	i	i	i	-2	i	i	i
CC1=NOC(=O)/C1=C\c1ccc(-c2cccc(Cl)c2)o1	-0.61	i	i	i	i	-12	i	i	i
CC(=O)N1c2ccccc2C(C)(c2ccccc2)CC1(C)C (stereo not drawn)	-0.63	i	i	i	i	-14	·	·	·
COc1ccc(C(=O)C2CCN(CC(=O)Nc3ccc(C)cc3)CC2)cc1	·	i	i	i	i	-7	·	·	·
Cc1ccc(Sc2nc(-c3ccccc3)nnc2C(F)(F)F)cc1	0.71	i	i	i	i	-11	i	i	i
CCCNC(=O)c1onc(CSc2ccc(Cl)cc2)c1C(=O)NC(C)C	·	i	i	i	i	-13	i	i	i
CCc1nnc(NS(=O)(=O)c2ccc(NCc3cc(Br)ccc3O)cc2)s1	·	i	i	i	i	-16	i	i	i
Cc1c(Cl)c([N+](=O)[O-])nn1Cc1ccc(C(=O)N/N=C\c2cccc(Br)c2)o1	-0.4	i	i	i	-8.5*	-11	42%*	i	27%*
CN(C)S(=O)(=O)c1ccc2nc(NC(=O)c3cccnc3)sc2c1	-0.0064	i	i	i	i	-6	·	·	·
O=[N+]([O-])c1ccc(CSc2nnc(SCc3ccc(Cl)cc3)s2)cc1	-2.5	i	i	i	-9.3*	0	45%*	i	46%*
COc1ccc2nc(SCC(=O)Nc3ccc4c(c3)CCC4)[nH]c2c1	0.14	i	i	i	i	-12	i	i	i
COC(=O)c1ccc(NC(=O)CCCN2C(=O)NC(C)(C)C2=O)cc1	·	·	·	i	·	·	·	·	·
O=C(NCc1ccco1)c1ccc2c(c1)N(Cc1ccccc1)C(=O)CS2	-0.43	i	i	i	i	-14	i	i	i
CCN(CC(=O)NCc1ccncc1)S(=O)(=O)c1ccccc1	·	i	i	i	i	-9	·	·	·
Cc1cc(/C=c2\sc3nc4ccccc4n3c2=O)c(C)n1-c1ccc(C(=O)O)cc1	-3.3	i	i	i	i	-31	i	i	i
COc1cccc(-c2cc3c(=O)n(-c4ccccc4)c(=S)[nH]c3s2)c1	·	i	i	i	i	-8	·	·	·
CCOc1ccccc1NC(=O)c1nc(-c2ccccc2)oc1C	0.22	i	i	i	-12*	-4	i	i	25%*
C[C@@]12C(=O)OC(=O)[C@]1(C)C1CCC2O1	·	·	·	i	·	·	·	·	·
SMILES	Cl transport mod	KCNQ1 act	KCNQ1 block	KCNK3 inh	KCNK9 block	hERG protect	KCNK9 inh conf	Kir2-1 spec	HEK293 Tl ctr
Cc1nn(C)cc1/C=N\NC(=O)c1ccc2c(c1)c(C)c(C)n2Cc1ccccc1	-0.81	i	i	i	-19*	1	64%*	i	40%*
O=C(Nc1ccccc1)Nc1cccc2ccccc12	-0.05	i	i	i	i	-7	·	·	·
O=C(COC(=O)c1ccccc1C(=O)c1ccccc1)Nc1ccc(SC(F)F)cc1	-0.69	i	i	i	-12*	-10	i	i	32%*
COC(=O)CNC(c1ccccc1)c1cc(Br)ccc1NC(=O)OCc1ccccc1 (stereo not drawn)	0.41	i	i	i	-18*	-5	74%*	i	64%*
CCOc1ccccc1NC(=O)Cc1coc2ccc(C)cc12	-0.36	i	i	i	-11*	-3	25%*	i	43%*
COc1ccc2nc(SC(C)C(=O)NC3CCCCC3)[nH]c2c1 (stereo not drawn)	·	·	·	i	·	·	·	·	·
CC(C)(C)N(Cc1ccccc1)C(=O)c1ccc(Cl)cc1[N+](=O)[O-]	-2.7	i	i	i	i	-20	i	i	i
CCCSC1=N/C(=C/c2ccsc2)C(=O)N1c1ccccc1	-0.00078	i	i	i	i	-2	·	·	·
COc1cc(/C=N/Nc2nc3ccccc3s2)cc([N+](=O)[O-])c1O	-2.2	i	i	i	i	-15	·	·	·
Clc1ccc(OCCOCCNCc2ccccc2)cc1Cl	·	i	i	i	i	-11	·	·	·
COc1cc(-c2nnc(COc3ccc4ccccc4c3)o2)cc(OC)c1OC	·	i	i	i	i	-10	i	i	i
COc1ccc(C(=O)C2CCCN(C/C=C/c3ccccc3OC)C2)c(OC)c1 (stereo not drawn)	-1.6	i	i	i	i	-20	i	i	i
CC[C@H](C)C(N)c1cn([C@@H](CC(N)=O)C(=O)N2CCNCC2)nn1 (stereo partly drawn)	·	·	·	i	·	·	·	·	·
COc1ccccc1C(=O)N1c2ccccc2Sc2ccccc21	-2	i	i	i	-14*	-10	54%*	i	42%*
Cc1cccc(N2CCN(C(=O)Cc3ccccc3[N+](=O)[O-])CC2)c1C	·	i	i	i	i	-3	i	i	i
